# Source: ChEMBL document CHEMBL1124154, “Polycyclic aryl- and heteroarylpiperazinyl imides as 5-HT1A receptor ligands and potential anxiolytic agents: synthesis and structure-activity relationship studies” (J Med Chem, 1988)
# Experiments:
# [1] = molecular target: T1, 5-hydroxytryptamine receptor 1A (Rattus norvegicus, UniProt P19327); assay: In vitro inhibition of [3H]-8-hydroxy-2-(di-n-propylamino)tetralin binding to 5-hydroxytryptamine 1A receptor from rat hippocampal tissue.
# T1 sequence (P19327 whole entry): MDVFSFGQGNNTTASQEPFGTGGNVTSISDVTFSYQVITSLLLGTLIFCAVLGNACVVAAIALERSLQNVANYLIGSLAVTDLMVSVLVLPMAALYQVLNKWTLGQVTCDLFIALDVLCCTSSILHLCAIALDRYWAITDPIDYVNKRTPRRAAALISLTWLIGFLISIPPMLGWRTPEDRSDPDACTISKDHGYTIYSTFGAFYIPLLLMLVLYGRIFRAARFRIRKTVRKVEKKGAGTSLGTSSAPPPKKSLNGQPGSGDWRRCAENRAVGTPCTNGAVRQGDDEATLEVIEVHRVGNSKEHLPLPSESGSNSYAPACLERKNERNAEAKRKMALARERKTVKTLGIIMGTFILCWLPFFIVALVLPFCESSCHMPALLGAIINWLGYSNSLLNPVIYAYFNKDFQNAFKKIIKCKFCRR
# Rattus norvegicus = organism: Rattus norvegicus; assay: Concentration required to produce 50% block in avoidance responding in conditioned avoidance response test in rat; format: functional
# How it was run: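 Trained rats in shelf-jump and/or discrete-trial conditioned avoidance paradigms. Drug given ip or po to at least five rats per dose, with a control session before each drug run. Trials without avoidance (avoidance block) were counted per dose as a percentage of total trials, with control set at 100%. AB50 was taken from a least-squares dose-effect regression line.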
# [2] = molecular target: D(2) dopamine receptor (Rattus norvegicus) (UniProt P61169); assay: In vitro inhibition of [3H]spiperone binding to dopamine receptor D2 from rat brain limbic tissue at 1 uM; format: tissue-based; conditions: Limbic system
# [3] = molecular target: T2, 5-hydroxytryptamine receptor 1A (Rattus norvegicus) (UniProt P19327); assay: In vitro inhibition of [3H]-8-hydroxy-2-(di-n-propylamino)tetralin binding to 5-hydroxytryptamine 1A receptor from rat hippocampal tissue at 1 uM; conditions: Hippocampus
# T2 sequence (whole entry): T1 sequence (P19327 whole entry)
# D(2) dopamine receptor = D(2) dopamine receptor (Rattus norvegicus, UniProt P61169); assay: In vitro inhibition of [3H]spiperone binding to Dopamine receptor D2 from rat brain limbic tissue; format: tissue-based, Limbic system
# How it was run: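 Limbic tissue (nucleus accumbens, septum, olfactory tubercle) from Sprague-Dawley rats, washed membranes at 0.2-0.3 mg protein. Incubated with 0.3 nM [3H]spiroperidol and a range of drug concentrations, 10 min at 37 °C, in Tris buffer pH 7.1 with NaCl, KCl, CaCl2, ascorbate and pargyline. Filtered through GF/B and counted by scintillation. Nonspecific binding defined with 1 μM (+)-butaclamol.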
# [4] = Partition coefficient (logP); format: physicochemical; conditions: octanol/water
# D(2) dopamine receptor, sequence (P61169 whole entry): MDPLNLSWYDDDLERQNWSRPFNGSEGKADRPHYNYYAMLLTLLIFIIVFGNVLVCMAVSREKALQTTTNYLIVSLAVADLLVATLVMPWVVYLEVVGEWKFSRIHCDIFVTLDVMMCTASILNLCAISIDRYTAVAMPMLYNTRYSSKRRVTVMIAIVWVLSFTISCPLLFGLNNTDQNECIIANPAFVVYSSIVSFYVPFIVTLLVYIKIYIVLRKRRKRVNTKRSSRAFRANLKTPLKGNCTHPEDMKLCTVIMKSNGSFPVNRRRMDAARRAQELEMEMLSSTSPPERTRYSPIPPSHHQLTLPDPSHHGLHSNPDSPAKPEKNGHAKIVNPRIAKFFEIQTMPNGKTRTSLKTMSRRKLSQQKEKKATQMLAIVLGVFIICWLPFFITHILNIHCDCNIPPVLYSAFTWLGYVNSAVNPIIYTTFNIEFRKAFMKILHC
# D(2) dopamine receptor (Rattus norvegicus), sequence (P61169 whole entry): as above
Structure (SMILES),Ki [1] [nM],AB50 (Rattus norvegicus) [mg/kg],inhibition [2] [%],inhibition [3] [%],Ki (D(2) dopamine receptor) [nM],logP [4]
Cl.O=C1C2C3CCCC(CC3)C2C(=O)N1CCCCN1CCN(c2ncccn2)CC1 (centres undefined),5,40,74,,,
Cl.O=C1C2C3CCCC(CC3)C2C(=O)N1CCCCN1CCN(c2cccc(C(F)(F)F)c2)CC1 (centres undefined),17,>40,97,,,
Cl.O=C1C2C3C=CC(C4C=CC43)C2C(=O)N1CCCCN1CCN(c2ccc(C(F)(F)F)cn2)CC1 (centres undefined),,>40,31,40,,
O=C1C2C3C=CC(C4CC34)C2C(=O)N1CCCCN1CCN(c2ccc(Cl)nn2)CC1 (centres undefined),,40,,,2330,
Cl.O=C1C2C3C=CC(C4CC34)C2C(=O)N1CCCCN1CCN(c2ccc(C(F)(F)F)cn2)CC1 (centres undefined),,40,40,55,,
O=C1C2C3C=CC(C3)C2C(=O)N1CCCCN1CCN(c2cncc(Cl)n2)CC1 (centres undefined),,40,1,74,,
O=C1C2C3C=CC(C3)C2C(=O)N1CCCCN1CCN(c2nccnc2Cl)CC1 (centres undefined),37,40,48,,,
O=C1C2C3C=CC(C4CC34)C2C(=O)N1CCCCN1CCN(c2cccc(Cl)c2)CC1 (centres undefined),14,40,100,,,
O=C1[C@@H]2[C@H]3CC[C@H](C3)[C@@H]2C(=O)N1CCCCN1CCN(c2ncccn2)CC1 [TANDOSPIRONE],9,28,,,,
Cl.O=C1C2C3CCCC(CC3)C2C(=O)N1CCCCN1CCN(c2ccc(C(F)(F)F)cn2)CC1 (centres undefined),,>40,33,71,,
O=C1C2C3CS(=O)(=O)CC3C2C(=O)N1CCCCN1CCN(c2nccnc2Cl)CC1 (centres undefined),,40,0,28,,
O=C1C2C3C=CC(C4CC34)C2C(=O)N1CCCCC1CCN(c2cncc(Cl)n2)CC1 (centres undefined),,40,21,8,,
Cl.O=C1C2C3C=CC(C4C=CC43)C2C(=O)N1CCCCN1CCN(c2cnccn2)CC1 (centres undefined),,40,13,46,,
O=C1C2C3C=CC(C3)C2C(=O)N1CCCCN1CCN(c2ccc(Cl)nn2)CC1 (centres undefined),,40,19,,,
O=C1C2C3C=CC(C4CC34)C2C(=O)N1CCCCN1CCN(c2cncc(Cl)n2)CC1 (centres undefined),,40,,,,
O=C1C2C3CCC(C4CC43)C2C(=O)N1CCCCN1CCN(c2nccnc2Cl)CC1 (centres undefined),26,61,75,,,
Cl.Cn1nnnc1N1CCN(CCCCN2C(=O)C3C4C=CC(C5CCC45)C3C2=O)CC1 (centres undefined),,40,39,47,,
O=C1N(CCCCN2CCN(c3cncc(Cl)n3)CC2)C(=O)C23C4C=CC(C4)C12C1C=CC3C1 (centres undefined),,>40,,98,,
Cl.O=C1C2C3CCC(C4CC43)C2C(=O)N1CCCCN1CCN(c2cccc(C(F)(F)F)c2)CC1 (centres undefined),20,>40,92,,,
O=C1C2C3CCC(C4CCC43)C2C(=O)N1CCCCN1CCN(c2cncc(Cl)n2)CC1 (centres undefined),51,>40,,,,
COc1ccccc1N1CCN(CCCCN2C(=O)C3C4C=CC(C5C=CC54)C3C2=O)CC1.Cl (centres undefined),1.3,19,100,100,,
Cl.O=C1C2C3C=CC(CCC3)C2C(=O)N1CCCCc1ccncc1 (centres undefined),,40,6,0,,

Structure (SMILES),Ki [1] [nM],AB50 (Rattus norvegicus) [mg/kg],inhibition [2] [%],inhibition [3] [%],Ki (D(2) dopamine receptor) [nM],logP [4]
Cl.O=C1N(CCCCN2CCN(c3ncccn3)CC2)C(=O)C23C4C=CC(C4)C12C1C=CC3C1 (centres undefined),,40,53,,,
O=C1N(CCCCN2CCN(c3cncc(Cl)n3)CC2)C(=O)C23C4CCC(C4)C12C1CCC3C1 (centres undefined),,40,,23,,
O=C1C2C3C=CC(C4C=CC43)C2C(=O)N1CCCCN1CCN(c2cccc(Cl)c2)CC1 (centres undefined),41,>40,3,,,
Cl.O=C1N(CCCCN2CCN(c3cnccn3)CC2)C(=O)C23C4C=CC(C4)C12C1C=CC3C1 (centres undefined),129,40,14,,,
Cl.O=C1C2C3CS(=O)(=O)CC3C2C(=O)N1CCCCN1CCN(c2ncccn2)CC1 (centres undefined),,>40,0,44,,
O=C1C2C3CCCC(CC3)C2C(=O)N1CCCCN1CCN(c2cncc(Cl)n2)CC1 (centres undefined),162,>40,49,,,
Cl.O=C1C2C3CCC(C4CC43)C2C(=O)N1CCCCN1CCN(c2ncccn2)CC1 (centres undefined),,34,,,,1.83
O=C1C2CCCCC2C(=O)N1CCCCN1CCN(c2ncccn2)CC1 (centres undefined),,6,,,374,
O=C1C2C3C=CC(CCCC3)C2C(=O)N1CCCCN1CCN(c2cncc(Cl)n2)CC1 (centres undefined),,25,,,,
Cl.O=C1C2C3C=CC(C4C=CC43)C2C(=O)N1CCCCN1CCN(c2cccc(C(F)(F)F)c2)CC1 (centres undefined),25,40,96,,,
Cl.O=C1C2C3C=CC(C4CC34)C2C(=O)N1CCCCN1CCN(c2cccc(C(F)(F)F)c2)CC1 (centres undefined),26,44,91,,,
O=C1C2C3C=CC(C4C=CC43)C2C(=O)N1CCCCN1CCN(c2cncc(Cl)n2)CC1 (centres undefined),,40,50,,,
CC(C)=C1C2C=CC1C1C(=O)N(CCCCN3CCN(c4cncc(Cl)n4)CC3)C(=O)C21 (centres undefined),,40,,,968,
Cl.O=C1C2C3C=CC(C4CC34)C2C(=O)N1CCCCc1ccncc1 (centres undefined),,>40,0,0,,
O=C1C2C3C=CC(C4CCC34)C2C(=O)N1CCCCN1CCN(c2cncc(Cl)n2)CC1 (centres undefined),190,40,,,,
Cl.O=C1N(CCCCN2CCN(c3ncccn3)CC2)C(=O)C23C4CCC(C4)C12C1CCC3C1 (centres undefined),,40,63,,,
Cl.O=C1C2C3C=CC(C4CCC34)C2C(=O)N1CCCCN1CCN(c2cccc(C(F)(F)F)c2)CC1 (centres undefined),57,40,99,,,
O=C1C2C3C=CC(C4CCC34)C2C(=O)N1CCCCN1CCN(c2cccc(Cl)c2)CC1 (centres undefined),19,40,87,,,
O=C1C2C3CCC(C4CC43)C2C(=O)N1CCCCN1CCN(c2cncc(Cl)n2)CC1 (centres undefined),,40,49,72,,
O=C1C2C3CS(=O)(=O)CC3C2C(=O)N1CCCCN1CCN(c2cncc(Cl)n2)CC1 (centres undefined),,40,0,35,,
O=C1C2C3C=CC(CCC3)C2C(=O)N1CCCCN1CCN(c2cncc(Cl)n2)CC1 (centres undefined),,68,43,,,
O=C1C2C3C=CC(C4CCC34)C2C(=O)N1CCCCN1CCN(c2ccc(Cl)nn2)CC1 (centres undefined),,>40,,,1920,
